Reference: ChEMBL document CHEMBL1143542, “Structure-activity relationships of bivalent aminoglycosides and evaluation of their microbiological activities” (2005)
Converted amounts (≈) assume the structure as drawn.

Legend:
[1] = test system: Pseudomonas aeruginosa; experiment: Susceptibility testing against Pseudomonas aeruginosa PAE_NUH25; S=Susceptible; format: functional
[2] = test system: Pseudomonas aeruginosa; experiment: (§1) Susceptibility testing against Pseudomonas aeruginosa PAE_NUH04; R=Resistant; format: functional
[3] = test system: Pseudomonas aeruginosa; experiment: Susceptibility testing against Pseudomonas aeruginosa PAE_NUH20; S=Susceptible; format: functional
[4] = test system: Pseudomonas aeruginosa; experiment: (§2) Susceptibility testing against Pseudomonas aeruginosa PAE_NUH03; R=Resistant; format: functional
[5] = test system: Pseudomonas aeruginosa; experiment: Minimum inhibitory concentration against Pseudomonas aeruginosa ATCC 27853; Range is 0.25-1; format: functional
[6] = test system: Pseudomonas aeruginosa; experiment: (§3) Susceptibility testing against Pseudomonas aeruginosa PAE_NUH02; R=Resistant; format: functional
[7] = test system: Pseudomonas aeruginosa; experiment: Susceptibility testing against Pseudomonas aeruginosa PAE_NUH19; S=Susceptible; format: functional
[8] = test system: Pseudomonas aeruginosa; experiment: Susceptibility testing against Pseudomonas aeruginosa PAE_NUH22; S=Susceptible; format: functional
[9] = test system: Pseudomonas aeruginosa; experiment: Susceptibility testing against Pseudomonas aeruginosa PAE_NUH18; S=Susceptible; format: functional
[10] = test system: Pseudomonas aeruginosa; experiment: (§4) Susceptibility testing against Pseudomonas aeruginosa PAE_NUH01; R=Resistant; format: functional
[11] = test system: Pseudomonas aeruginosa; experiment: Susceptibility testing against Pseudomonas aeruginosa PAE_NUH24; S=Susceptible; format: functional
[12] = test system: Pseudomonas aeruginosa; experiment: Minimum inhibitory concentration against Pseudomonas aeruginosa PAO-1; Range is 0.25-1; format: functional
[13] = test system: Escherichia coli; experiment: In vitro minimum inhibitory concentration against Escherichia coli ATCC 25922; Range is 0.25-1; format: functional
[14] = test system: Pseudomonas aeruginosa; experiment: (§5) Susceptibility testing against Pseudomonas aeruginosa PAE_NUH23; R=Resistant; format: functional
[15] = test system: Pseudomonas aeruginosa; experiment: (§6) Susceptibility testing against Pseudomonas aeruginosa PAE_NUH06; R=Resistant; format: functional
[16] = test system: Staphylococcus aureus; experiment: In vitro minimum inhibitory concentration against Staphylococcus aureus MRSA 3359; format: functional
How it was run: (§7)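 Broth microdilution following CLSI M100-S12. Stocks were 10 mg/mL in water, diluted in Mueller–Hinton broth to a top level of 128, then serially 2-fold in plates. Bacteria in cation-adjusted Mueller–Hinton broth were mixed 1:1 with drug and incubated 16–20 h at 35 °C. MIC was the lowest concentration with no visible growth. Run in duplicate with no-antibiotic and no-inoculum (sterility) controls.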

[17] = test system: Pseudomonas aeruginosa; experiment: Minimum inhibitory concentration against Pseudomonas aeruginosa ATCC 27853; format: functional; how it was run: as §7
[18] = test system: Pseudomonas aeruginosa; experiment: Susceptibility testing against Pseudomonas aeruginosa PAE_NUH17; S=Susceptible; format: functional
[19] = test system: Enterococcus faecalis; experiment: In vitro minimum inhibitory concentration against Enterococcus faecalis 29212; range is 8-32 ug/ml; format: functional; how it was run: as §7
[20] = test system: Pseudomonas aeruginosa; experiment: Susceptibility testing against Pseudomonas aeruginosa PAE_NUH21; S=Susceptible; format: functional
[21] = test system: Pseudomonas aeruginosa; experiment: Susceptibility testing against Pseudomonas aeruginosa PAE_NUH07; S=Susceptible; format: functional
How it was run: (§8)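 Disk diffusion susceptibility profiling against a panel of empirically used antipseudomonal antibiotics. Each strain was categorised as susceptible (S) or intermediate (I).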

[22] = test system: Pseudomonas aeruginosa; experiment: (§9) Susceptibility testing against Pseudomonas aeruginosa PAE_NUH05; R=Resistant; format: functional
[23] = test system: Staphylococcus aureus; experiment: In vitro minimum inhibitory concentration against Staphylococcus aureus ATCC 29213; Range is 0.12-1; format: functional
[24] = test system: Pseudomonas aeruginosa; experiment: as §1; format: functional, organism-based
How it was run: (§10)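 Disk diffusion susceptibility profiling of P. aeruginosa reference and clinical isolates against empirically used antipseudomonal antibiotics. Each isolate was categorised as susceptible, intermediate or resistant.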

[25] = test system: Pseudomonas aeruginosa; experiment: Susceptibility testing against Pseudomonas aeruginosa ATCC 27853; S=Susceptible; format: functional, organism-based; how it was run: as §8
[26] = test system: Pseudomonas aeruginosa; experiment: Susceptibility testing against Pseudomonas aeruginosa PAE_NUH22; R=Resistant; format: functional, organism-based; how it was run: as §10
[27] = test system: Pseudomonas aeruginosa; experiment: Susceptibility testing against Pseudomonas aeruginosa PAE_NUH21; I=Intermediate; format: functional, organism-based; how it was run: as §8
[28] = test system: Pseudomonas aeruginosa; experiment: Susceptibility testing against Pseudomonas aeruginosa PAE_NUH07; R=Resistant; format: functional, organism-based; how it was run: as §10
[29] = test system: Pseudomonas aeruginosa; experiment: as §6; format: functional, organism-based; how it was run: as §10
[30] = test system: Pseudomonas aeruginosa; experiment: as §2; format: functional, organism-based; how it was run: as §10
[31] = test system: Pseudomonas aeruginosa; experiment: Susceptibility testing against Pseudomonas aeruginosa PAE_NUH25; R=Resistant; format: functional, organism-based; how it was run: as §10
[32] = test system: Pseudomonas aeruginosa; experiment: Susceptibility testing against Pseudomonas aeruginosa PAE_NUH24; R=Resistant; format: functional, organism-based; how it was run: as §10
[33] = test system: Pseudomonas aeruginosa; experiment: as §5; format: functional, organism-based; how it was run: as §10
[34] = test system: Pseudomonas aeruginosa; experiment: Susceptibility testing against Pseudomonas aeruginosa PAE_NUH18; R=Resistant; format: functional, organism-based; how it was run: as §10
[35] = test system: Pseudomonas aeruginosa; experiment: as §4; format: functional, organism-based; how it was run: as §10
[36] = test system: Pseudomonas aeruginosa; experiment: as §9; format: functional, organism-based; how it was run: as §10
[37] = test system: Pseudomonas aeruginosa; experiment: Susceptibility testing against Pseudomonas aeruginosa PAE_NUH17; R=Resistant; format: functional, organism-based; how it was run: as §10
[38] = test system: Pseudomonas aeruginosa; experiment: Susceptibility testing against Pseudomonas aeruginosa PAE_NUH20; R=Resistant; format: functional, organism-based; how it was run: as §10
[39] = test system: Pseudomonas aeruginosa; experiment: Susceptibility testing against Pseudomonas aeruginosa PAE_NUH19; R=Resistant; format: functional, organism-based; how it was run: as §10
[40] = test system: Pseudomonas aeruginosa; experiment: as §3; format: functional, organism-based; how it was run: as §10

NC[C@H]1O[C@H](O[C@H]2[C@H](O)[C@@H](O[C@H]3O[C@H](CO)[C@@H](O)[C@H](N)[C@H]3O)[C@H](N)C[C@@H]2N)[C@H](N)C[C@@H]1O [TOBRAMYCIN]
MIC [1]: 0.5 mg/L (≈ 1.07 µM) | MIC [2]: 100 mg/L (≈ 214 µM) | MIC [3]: 2 mg/L (≈ 4.28 µM) | MIC [4]: 50 mg/L (≈ 107 µM) | MIC [5]: 1 mg/L (≈ 2.14 µM) | MIC [6]: 50 mg/L (≈ 107 µM) | MIC [7]: 0.5 mg/L (≈ 1.07 µM) | MIC [8]: 0.25 mg/L (≈ 0.535 µM) | MIC [9]: 0.5 mg/L (≈ 1.07 µM) | MIC [10]: > 200 mg/L | MIC [11]: 1 mg/L (≈ 2.14 µM) | MIC [12]: 1 mg/L (≈ 2.14 µM) | MIC [13]: 1 mg/L (≈ 2.14 µM) | MIC [14]: > 32 mg/L | MIC [15]: 100 mg/L (≈ 214 µM) | MIC [16]: > 64 mg/L | MIC [17]: 1 mg/L (≈ 2.14 µM) | MIC [18]: 1 mg/L (≈ 2.14 µM) | MIC [19]: 32 mg/L (≈ 68.4 µM) | MIC [20]: 1 mg/L (≈ 2.14 µM) | MIC [21]: 6.3 mg/L (≈ 13.5 µM) | MIC [22]: 100 mg/L (≈ 214 µM) | MIC [23]: 1 mg/L (≈ 2.14 µM)

CN(C)[C@@H]1C(O)=C(C(N)=O)C(=O)[C@@]2(O)C(O)=C3C(=O)c4c(O)cccc4[C@@](C)(O)[C@H]3C[C@@H]12
Activity [24]: Resistant | Activity [25]: Susceptible | Activity [26]: Resistant | Activity [27]: Partial resistance | Activity [28]: Resistant | Activity [29]: Resistant | Activity [30]: Resistant | Activity [31]: Resistant | Activity [32]: Resistant | Activity [33]: Resistant | Activity [34]: Resistant | Activity [35]: Resistant | Activity [36]: Resistant | Activity [37]: Resistant | Activity [38]: Resistant | Activity [39]: Resistant | Activity [40]: Resistant
